Results as given in ChEMBL document CHEMBL1124544, “Structure-activity relationship of antiestrogens: a study using triarylbutenone, benzofuran, and triarylfuran analogues as models for triarylethylenes and triarylpropenones” (1989).
The source made the active and inactive calls. The calls are words filed in the database; no cut-off is given here.

Key:
[1] = test system: Rattus norvegicus; test: Uterotrophic effects in rats following 3 x 1 mg s.c. over 72h.; type: functional, Uterus
How it was run: (§1)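 Immature Sprague-Dawley female rats, 21–23 days old, seven to nine per group, injected s.c. on 3 consecutive days with test compound suspended in 0.2 mL propylene glycol–saline (1:1 v/v). Vehicle-only controls. Autopsy 24 h after the final dose, uterine wet weight recorded. Agonist activity computed as (C₀ − V)(100)/(E − V), with E the E₂-alone mean.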

[2] = target: T1, Estrogen receptor (Rattus norvegicus) (UniProt P06211+Q62986); test: Relative binding against estrogen receptor of rat uterine cytosol by [2-4-3H] estradiol.; type: protein assay
How it was run: (§2)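 Uterine cytosol (1 uterine equiv/mL) from immature rats primed s.c. with 1 μg E₂ for 3 days, incubated 18 h at 4 °C with [³H]E₂ (5 × 10⁻⁹ M) and test compound (10⁻⁴–10⁻⁹ M) in triplicate. Medium was Tris-HCl/EDTA/azide buffer, pH 7.4, with 7% DMF. Free ligand removed with charcoal-dextran for 20 min before scintillation counting. Results expressed relative to E₂ = 100, mean ± SD of ≥3 determinations.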

[3] = test system: Rattus norvegicus; test: Anti-uterotrophic effects in rats following 3 x 1 mg s.c. over 72h.; type: functional
How it was run: (§3)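 Immature female Sprague-Dawley rats (21–23 days), groups of seven to nine, given test compound suspended in 0.2 mL propylene glycol–saline (1:1 v/v) s.c. daily for 3 consecutive days, plus 1 μg E₂ per animal at a separate site. Controls got E₂ plus vehicle. Uterine wet weight taken at autopsy 24 h after the last injection. Inhibition computed as (E − C₁)(100)/(E − V).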

[4] = test system: Rattus norvegicus; test: Inhibition of E2 effects in rats by 1 mg s.c.; type: functional; how it was run: as §3
[5] = test system: Rattus norvegicus; test: Estrogenicity in rats following 3 x 1 mg s.c. over 72h.; type: functional; how it was run: as §1
[6] = test system: Rattus norvegicus; test: Anti-uterotrophic effects in rats following 3 x 0.1 mg s.c. over 72h.; type: functional; how it was run: as §3
[7] = test system: Rattus norvegicus; test: Uterotrophic effects in rats following 3 x 0.1 mg s.c. over 72h.; type: functional, Uterus; how it was run: as §1
[8] = test system: Rattus norvegicus; test: Estrogenicity in rats following 3 x 0.1 mg s.c. over 72h.; type: functional; how it was run: as §1
[9] = test system: Rattus norvegicus; test: Inhibition of E2 effects in rats by 0.1 mg s.c.; type: functional; how it was run: as §3
[10] = target: T1, Estrogen receptor (Rattus norvegicus); test: Relative binding affinity against estrogen receptor of rat uterine cytosol by [2-4-3H] estradiol; No detectable affinity at 100 uM.; how it was run: as §2

RBA [2]	RBA [10]	Structure (SMILES)	Uterine weight [1]	Uterine weight [3]	Inhibition [4]	Estrogenic effect [5]	Uterine weight [6]	Uterine weight [7]	Estrogenic effect [8]	Inhibition [9]
2.7%	–	O=C(c1ccc(O)cc1)c1oc2cc(O)ccc2c1-c1ccc(O)cc1	26.3 mg	48.3 mg	23%	31%	–	–	–	–
0.01%	–	COc1ccc2c(-c3ccc(OCCN4CCCC4)cc3)c(-c3ccccc3)oc2c1	35.4 mg	61.4 mg	0%	57%	–	–	–	–
5.3%	–	O=C(c1ccc(O)cc1)c1c(-c2ccccc2)oc2ccccc12	16.3 mg	50.7 mg	0%	10%	–	–	–	–
0.01%	–	O=C(c1ccc(OCCN2CCCC2)cc1)c1c(-c2ccccc2)oc2ccccc12	16.7 mg	56.1 mg	0%	0%	–	–	–	–
1.6%	–	Oc1ccc(-c2c(-c3ccccc3)oc3cc(O)ccc23)cc1	14.6 mg	46.5 mg	0%	0%	–	–	–	–
0.54%	–	C/C(=C(\C(=O)c1ccc(O)cc1)c1ccccc1)c1ccccc1	–	–	–	–	47.3 mg	19.8 mg	0%	14%
1.8%	–	O=C(/C(=C/c1ccccc1)c1ccccc1)c1ccc(O)cc1	–	–	–	–	78.1 mg	49.4 mg	68%	0%
0.84%	–	c1ccc(-c2coc(-c3ccccc3)c2-c2ccc(OCCN3CCCC3)cc2)cc1	–	–	–	–	53.9 mg	26.4 mg	31%	0%
0.008%	–	C/C(=C(/C(=O)c1ccc(OCCN2CCCC2)cc1)c1ccccc1)c1ccccc1	–	–	–	–	43.1 mg	30.6 mg	38%	26%
3.6%	–	C/C(=C(/C(=O)c1ccc(O)cc1)c1ccccc1)c1ccccc1	–	–	–	–	44.7 mg	46.4 mg	83%	21%
3%	–	Oc1ccc(-c2coc(-c3ccccc3)c2-c2ccccc2)cc1	–	–	–	–	57.6 mg	48.9 mg	100%	0%
0.01%	–	COc1ccc2c(-c3ccc(O)cc3)c(-c3ccccc3)oc2c1	–	–	–	–	–	–	–	–
4.5%	–	Oc1ccc(-c2c(-c3ccccc3)coc2-c2ccccc2)cc1	–	–	–	–	42.8 mg	16.7 mg	0%	0%
7.8%	–	Oc1ccc(-c2oc3cc(O)ccc3c2-c2ccc(O)cc2)cc1	21.2 mg	39.6 mg	30%	22%	–	–	–	–
–	inactive	c1ccc(-c2occ(-c3ccc(OCCN4CCCC4)cc3)c2-c2ccccc2)cc1	–	–	–	–	52.1 mg	35.6 mg	61%	0%
2.1%	–	O=C(c1ccc(O)cc1)c1c(-c2ccccc2)oc2cc(O)ccc12	22.4 mg	38 mg	37%	25%	–	–	–	–
0.3%	–	Cl.O=C(c1ccccc1)c1c(-c2ccc(OCCN3CCCC3)cc2)oc2ccccc12	27.7 mg	29.6 mg	58%	38%	–	–	–	–
0.12%	–	O=C(c1ccccc1)c1c(-c2ccc(O)cc2)oc2ccccc12	13.7 mg	47.4 mg	0%	0%	–	–	–	–
0.06%	–	O=C(/C(=C\c1ccccc1)c1ccccc1)c1ccc(O)cc1	–	–	–	–	70.4 mg	22.2 mg	33%	0%
1.7%	–	O=C(c1ccc(O)cc1)c1c(-c2ccc(O)cc2)oc2ccccc12	13.1 mg	59.3 mg	0%	0%	–	–	–	–
0.24%	–	C/C(=C(\C(=O)c1ccc(OCCN2CCCC2)cc1)c1ccccc1)c1ccccc1	–	–	–	–	46.6 mg	18 mg	0%	16%
0.72%	–	O=C(c1ccccc1)c1c(-c2ccc(O)cc2)oc2cc(O)ccc12	26.6 mg	43.2 mg	0%	35%	–	–	–	–
0.01%	–	COc1ccc(-c2c(-c3ccccc3)oc3cc(O)ccc23)cc1	–	–	–	–	–	–	–	–
